From ChEMBL document CHEMBL2384907, “Identification of substituted pyrimido[5,4-b]indoles as selective Toll-like receptor 4 ligands” (J Med Chem, 2013)
Calls of active or inactive are those of the source. The calls are words filed in the database; no cut-off is given here.

Legend:
Assay type in all cases: cell-based
[1] = target: T1, Toll-like receptor 4 (Mus musculus) (UniProt Q9QUK6); assay: Activation of mouse TLR4 transfected in HEK293 cells assessed as NFkappaB activation after 20 to 24 hrs by SEAP assay
T1 sequence (whole entry): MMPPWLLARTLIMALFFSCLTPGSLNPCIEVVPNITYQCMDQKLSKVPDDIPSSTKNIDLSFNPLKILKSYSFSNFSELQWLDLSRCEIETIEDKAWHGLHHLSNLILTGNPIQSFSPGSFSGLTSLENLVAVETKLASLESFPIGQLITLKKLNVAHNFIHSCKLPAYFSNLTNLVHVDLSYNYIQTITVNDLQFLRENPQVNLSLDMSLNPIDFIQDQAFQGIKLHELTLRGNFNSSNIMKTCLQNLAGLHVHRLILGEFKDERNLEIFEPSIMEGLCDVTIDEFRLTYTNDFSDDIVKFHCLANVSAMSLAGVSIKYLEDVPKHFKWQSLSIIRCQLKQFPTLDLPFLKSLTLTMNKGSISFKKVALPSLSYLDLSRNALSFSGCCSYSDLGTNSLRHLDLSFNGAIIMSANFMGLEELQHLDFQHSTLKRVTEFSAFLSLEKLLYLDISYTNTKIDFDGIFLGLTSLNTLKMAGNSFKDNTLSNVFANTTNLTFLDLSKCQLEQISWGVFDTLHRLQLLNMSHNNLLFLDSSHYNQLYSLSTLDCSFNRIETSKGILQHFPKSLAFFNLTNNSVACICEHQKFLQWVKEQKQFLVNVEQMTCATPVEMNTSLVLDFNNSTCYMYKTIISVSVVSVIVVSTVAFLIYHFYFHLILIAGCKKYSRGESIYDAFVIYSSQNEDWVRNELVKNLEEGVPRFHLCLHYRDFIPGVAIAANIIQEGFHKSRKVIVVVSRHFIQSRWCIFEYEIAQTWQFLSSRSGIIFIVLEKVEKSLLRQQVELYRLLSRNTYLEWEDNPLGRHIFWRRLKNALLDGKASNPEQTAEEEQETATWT
Summary of the method: (§1)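 Human or mouse TLR4 HEK-Blue cells (2.5 × 10^4/well) incubated with graded concentrations for 20–24 h; NFκB-driven SEAP in culture supernatant measured colorimetrically.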

[2] = target: Toll-like receptor 4 (Homo sapiens) (UniProt O00206); assay: Activation of human TLR4 transfected in HEK293 cells assessed as NFkappaB activation after 20 to 24 hrs by SEAP assay; summary of the method: as §1
Sequence of Toll-like receptor 4 (Homo sapiens) (O00206 whole entry): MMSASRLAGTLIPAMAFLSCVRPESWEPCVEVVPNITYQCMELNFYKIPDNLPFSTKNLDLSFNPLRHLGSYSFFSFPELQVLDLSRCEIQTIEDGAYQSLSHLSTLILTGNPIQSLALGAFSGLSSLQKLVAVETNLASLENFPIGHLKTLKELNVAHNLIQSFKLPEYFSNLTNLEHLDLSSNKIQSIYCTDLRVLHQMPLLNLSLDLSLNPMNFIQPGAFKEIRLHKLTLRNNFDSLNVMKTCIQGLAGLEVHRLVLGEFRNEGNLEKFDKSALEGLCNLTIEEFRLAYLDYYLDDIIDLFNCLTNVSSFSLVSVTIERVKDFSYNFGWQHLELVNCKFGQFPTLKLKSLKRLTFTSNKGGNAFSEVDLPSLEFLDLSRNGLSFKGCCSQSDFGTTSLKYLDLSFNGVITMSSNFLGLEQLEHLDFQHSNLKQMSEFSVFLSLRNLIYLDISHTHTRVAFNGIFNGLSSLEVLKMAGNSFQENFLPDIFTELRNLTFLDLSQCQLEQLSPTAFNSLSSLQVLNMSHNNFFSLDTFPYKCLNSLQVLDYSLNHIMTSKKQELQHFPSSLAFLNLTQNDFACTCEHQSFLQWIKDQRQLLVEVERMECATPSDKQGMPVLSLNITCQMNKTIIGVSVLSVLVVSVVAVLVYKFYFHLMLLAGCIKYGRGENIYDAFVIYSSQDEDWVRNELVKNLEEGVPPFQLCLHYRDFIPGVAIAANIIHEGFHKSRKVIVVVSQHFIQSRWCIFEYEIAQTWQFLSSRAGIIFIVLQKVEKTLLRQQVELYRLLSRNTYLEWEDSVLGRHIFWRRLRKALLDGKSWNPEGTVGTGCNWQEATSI

[3] = target: T2, Toll-like receptor 8 (Homo sapiens) (UniProt Q9NR97); assay: Activation of human TLR8 transfected in HEK293 cells at 10 uM after 20 to 24 hrs by SEAP assay
T2 sequence (whole entry): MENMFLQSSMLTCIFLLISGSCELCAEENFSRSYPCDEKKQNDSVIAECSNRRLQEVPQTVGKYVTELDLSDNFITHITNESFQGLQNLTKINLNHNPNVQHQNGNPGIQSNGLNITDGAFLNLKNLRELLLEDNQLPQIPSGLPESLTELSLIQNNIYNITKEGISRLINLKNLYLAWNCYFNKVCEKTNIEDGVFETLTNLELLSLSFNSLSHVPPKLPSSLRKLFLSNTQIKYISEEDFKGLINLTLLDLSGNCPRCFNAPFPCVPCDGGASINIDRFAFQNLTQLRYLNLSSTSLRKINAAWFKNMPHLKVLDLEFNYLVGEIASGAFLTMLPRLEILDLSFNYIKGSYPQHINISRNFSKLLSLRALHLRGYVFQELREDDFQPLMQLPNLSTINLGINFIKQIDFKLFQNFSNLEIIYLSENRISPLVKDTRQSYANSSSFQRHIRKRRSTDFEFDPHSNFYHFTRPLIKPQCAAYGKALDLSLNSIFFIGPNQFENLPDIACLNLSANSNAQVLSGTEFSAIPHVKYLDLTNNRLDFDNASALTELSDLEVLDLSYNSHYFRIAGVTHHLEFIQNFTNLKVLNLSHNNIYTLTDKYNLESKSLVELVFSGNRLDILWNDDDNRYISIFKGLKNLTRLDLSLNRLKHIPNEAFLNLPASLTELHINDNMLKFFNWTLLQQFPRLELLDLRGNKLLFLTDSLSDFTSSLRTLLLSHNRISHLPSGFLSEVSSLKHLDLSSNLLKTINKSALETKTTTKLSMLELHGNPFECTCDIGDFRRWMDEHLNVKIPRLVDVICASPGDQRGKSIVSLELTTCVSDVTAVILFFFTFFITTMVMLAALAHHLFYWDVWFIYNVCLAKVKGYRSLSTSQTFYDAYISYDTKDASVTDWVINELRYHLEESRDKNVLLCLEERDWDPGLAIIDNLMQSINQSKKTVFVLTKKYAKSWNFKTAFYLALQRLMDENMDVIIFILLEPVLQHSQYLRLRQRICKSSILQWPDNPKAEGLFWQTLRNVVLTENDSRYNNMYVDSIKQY

With `O=C(CSc1nc2c([nH]c3ccccc32)c(=O)n1-c1ccccc1)NC1CCCCC1` as the compound, how does the Activity [1] read?
The Activity was “Dose-dependent effect”.

And the Activity [2]?
The Activity was “Dose-dependent effect”.

What about the Activity [3] of the same compound?
Its Activity is “inactive”.
